Test results published in ChEMBL document CHEMBL4411287, “Discovery and optimization of a series of 3-substituted indazole derivatives as multi-target kinase inhibitors for the treatment of lung squamous cell carcinoma” (Eur J Med Chem, 2019).
Residue numbers refer to the chain shown, from its start. Values after ≈ are worked out from the molar mass of the structure shown. One block for each molecule: values may come before it. Active and inactive are the calls of the source. No cut-off for these calls is given here.

How the values were obtained:
[1] = system: NCI-H716; test: Antiproliferative activity against FGFR2 amplified human NCI-H716 cells after 72 hrs by CCK8 assay; format: functional, cell-based; conditions: NCI-H716, 72 h
How it was run: (§1)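 Cells seeded at low density in growth medium and compounds added the next day. Incubated 72 h, then proliferation read by sulforhodamine B, MTT or CCK-8. IC50 obtained by four-parameter concentration-response curve fitting.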

[2] = system: SNU-16; test: Antiproliferative activity against FGFR2 amplified human SNU16 cells after 72 hrs by CCK8 assay; format: functional, cell-based; conditions: SNU-16, 72 h; how it was run: as §1
[3] = Antiproliferative activity against human UM-UC-14 cells harboring FGFR3 mutation after 72 hrs by CCK8 assay; format: functional, cell-based; conditions: UMUC14, 72 h; how it was run: as §1
[4] = system: KG-1; test: Antiproliferative activity against FGFR1 fused human KG1 cells after 72 hrs by CCK8 assay; format: functional, cell-based; conditions: KG-1, 72 h; how it was run: as §1
[5] = target: T1, Discoidin domain-containing receptor 2 (Homo sapiens) (UniProt Q16832); test: Inhibition of DDR2 (unknown origin) at 20 uM using poly (Glu, Tyr) 4:1 substrate after 60 mins by ELISA relative to control
T1 sequence (whole entry): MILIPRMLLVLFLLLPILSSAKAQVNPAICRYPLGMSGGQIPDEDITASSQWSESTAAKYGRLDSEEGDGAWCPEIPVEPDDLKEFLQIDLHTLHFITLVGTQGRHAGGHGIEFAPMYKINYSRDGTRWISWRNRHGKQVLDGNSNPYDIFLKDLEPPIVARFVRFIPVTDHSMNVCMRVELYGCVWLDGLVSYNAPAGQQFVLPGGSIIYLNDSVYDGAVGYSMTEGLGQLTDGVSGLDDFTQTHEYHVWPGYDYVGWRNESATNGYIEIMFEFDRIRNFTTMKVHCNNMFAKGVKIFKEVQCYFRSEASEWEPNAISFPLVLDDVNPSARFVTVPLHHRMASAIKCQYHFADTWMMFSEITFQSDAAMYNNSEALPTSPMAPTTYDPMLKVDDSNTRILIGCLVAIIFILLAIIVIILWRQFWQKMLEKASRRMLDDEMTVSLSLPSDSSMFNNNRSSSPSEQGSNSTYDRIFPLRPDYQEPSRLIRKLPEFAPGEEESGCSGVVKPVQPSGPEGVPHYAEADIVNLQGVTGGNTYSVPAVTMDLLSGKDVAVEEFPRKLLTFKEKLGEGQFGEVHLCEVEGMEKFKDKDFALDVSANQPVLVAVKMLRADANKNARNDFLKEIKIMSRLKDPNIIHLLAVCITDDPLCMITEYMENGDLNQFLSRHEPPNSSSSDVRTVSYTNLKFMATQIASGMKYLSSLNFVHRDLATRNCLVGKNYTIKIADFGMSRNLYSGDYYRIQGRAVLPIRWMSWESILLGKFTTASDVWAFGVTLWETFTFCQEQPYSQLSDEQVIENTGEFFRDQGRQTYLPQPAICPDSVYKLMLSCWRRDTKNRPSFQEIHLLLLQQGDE
How it was run: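 ELISA with purified recombinant DDR2 on poly(Glu,Tyr) 4:1 precoated at 20 µg/mL. 10 µM ATP in HEPES pH 7.4 buffer with MgCl2, MnCl2, Na3VO4 and DTT, 1% DMSO; 60 min at 37 °C. Phosphotyrosine detected by PY99 and HRP anti-mouse IgG with o-phenylenediamine at A490. Inhibition = 1−A490/A490control; two separate experiments.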

[6] = Tmax in ICR(CD-1) mouse at 10 mg/kg, po administered via gavage by triple quadrupole mass spectrometric analysis; format: ADME, organism-based; conditions: in vivo
How it was run: (§2)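 Dosed by gavage at 1 mg/mL in 1% Tween80/water to male ICR mice, 18-22 g, n=3. Blood taken at 0.25, 0.5, 1, 2, 4, 8 and 24 h. Plasma precipitated with methanol:acetonitrile (1:1) containing internal standard, then UPLC-MS/MS on a C18 column with an ammonium acetate/formic acid–acetonitrile gradient. Tmax read directly from the data; MRT calculated per animal from concentration–time curves.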

[7] = Half life in ICR(CD-1) mouse at 10 mg/kg, po administered via gavage by triple quadrupole mass spectrometric analysis; format: ADME, organism-based; conditions: in vivo
How it was run: (§3)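 Oral gavage at 1 mg/mL in 1% Tween80/water to male ICR mice (18-22 g, n=3). Plasma sampled at 0.25, 0.5, 1, 2, 4, 8 and 24 h, protein precipitated with methanol:acetonitrile (1:1) containing internal standard, and quantified by UPLC-triple quadrupole MS. AUC and MRT were taken from per-animal time-concentration curves. Cmax is the maximum plasma level and Tmax the time to reach it.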

[8] = AUC (0 to infinity) in ICR(CD-1) mouse at 10 mg/kg, po administered via gavage by triple quadrupole mass spectrometric analysis; format: ADME, organism-based; parameters: dose 10 mg/kg, route oral, time infinity; conditions: in vivo; how it was run: as §3
[9] = Efflux ratio of permeability in human Caco2 cells at 5 uM after 120 mins by LC-MS/MS analysis; format: ADME, cell-based; conditions: Caco-2
How it was run: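 Caco-2 (C2BBe1) monolayers grown to confluence on collagen-coated transwell polycarbonate membranes. Compound at 5 μM added apically or basolaterally in HBSS with 10 mM HEPES at pH 7.4 and 6.8. Duplicate samples taken at 120 min and analysed by LC-MS/MS. Efflux ratio = Papp(B→A)/Papp(A→B).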

[10] = Cmax in ICR(CD-1) mouse at 10 mg/kg, po administered via gavage by triple quadrupole mass spectrometric analysis; format: ADME, organism-based; parameters: dose 10 mg/kg, route oral; conditions: in vivo; how it was run: as §3
[11] = MRT in ICR(CD-1) mouse at 10 mg/kg, po administered via gavage by triple quadrupole mass spectrometric analysis; format: ADME, organism-based; conditions: in vivo; how it was run: as §2
[12] = Solubility of compound; format: physicochemical
[13] = AUC (0 to t) in ICR(CD-1) mouse at 10 mg/kg, po administered via gavage by triple quadrupole mass spectrometric analysis; format: ADME, organism-based; conditions: in vivo; how it was run: as §3
[14] = Permeability in human Caco2 cells at 5 uM after 120 mins by LC-MS/MS analysis relative to control; format: ADME, cell-based; conditions: Caco-2, read-out: Fabs
How it was run: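 Caco-2 (C2BBe1) monolayers grown confluent on collagen-coated transwell membranes. Buffer is HBSS with 10 mM HEPES at pH 7.4 and pH 6.8. Compound 5 µM added to the apical or basolateral side; duplicate samples taken at 120 min and analysed by LC-MS/MS. Results given as Papp A→B and B→A and efflux ratio B→A/A→B.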

[15] = system: T2, Discoidin domain-containing receptor 2 (Homo sapiens), Q16832 [I638F]; conditions: NCI-H2286, 100 nM
T2 sequence (whole entry): T1 sequence (whole entry) with I638F

[16] = system: NCI-H2286; test: Antiproliferative activity against human NCI-H2286 cells harboring DDR2 mutation after 72 hrs by CCK8 assay; format: functional, cell-based; conditions: NCI-H2286, 72 h; how it was run: as §1
[17] = system: NCI-H2286; test: Antitumor activity against human NCI-H2286 cells xenografted in SCID mouse assessed as tumor growth inhibition at 50 mg/kg, po qd for 10 consecutive days relative to control; format: functional; conditions: read-out: TGI
How it was run: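 NCI-H2286 xenograft established by s.c. fragment implantation. At 100-150 mm³ mice were randomized (vehicle n=10, treated n=5) and given compound orally once daily for 10 days. Tumour volume = length×width²/2, measured twice weekly. TGI taken on the final day from change in volume relative to vehicle, with Student's t-test.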

IC50 [1]: 5.9 nM
IC50 [2]: 19.6 nM
Compound: COc1cc(CCc2cc(NC(=O)c3ccc(N4C[C@@H](C)N[C@@H](C)C4)cc3)n[nH]2)cc(OC)c1 [FEXAGRATINIB]
IC50 [3]: 4.5 nM
IC50 [4]: 5.8 nM

inhibition [5]: 76%
Compound: Cn1cccc(C(=O)Nc2cccc(-c3ccc4[nH]ncc4c3)c2)c1=O

Tmax [6]: 1.67 h
half-life [7]: 1.4 h
AUC(0-inf) [8]: 610 ng·h/mL
efflux ratio at 2 h, 5 µM [9]: 42.7
Cmax [10]: 111 ng/mL
MRT [11]: 3.2 h
solubility [12]: 10 µM (≈ 6.14 µg/mL)
AUC(0-t) [13]: 66.2 ng·h/mL
Fa at 2 h, 5 µM [14]: 12%
Compound: Cc1ccc(C(=O)Nc2cc(CN3CCN(C)CC3)cc(C(F)(F)F)c2)cc1-c1ccc2c(-c3cnn(C4CC4)c3)n[nH]c2c1

inhibition [15]: Active
IC50 [16]: 33.3 nM
Compound: Cc1nc(Nc2ncc(C(=O)Nc3c(C)cccc3Cl)s2)cc(N2CCN(CCO)CC2)n1 [DASATINIB]
inhibition in vivo at 50 mg/kg [17]: 50.9%
